Reference: ChEMBL document CHEMBL5154815, “A Series of Substituted Bis-Aminotriazines Are Activators of the Natriuretic Peptide Receptor C” (J Med Chem, 2022)
Active and inactive are the calls of the source. The calls are words filed in the database; no cut-off is given here.

Columns and labels:
[1] = Half life in fasted C57BL/6 mouse at 10 mg/kg, po by LC-MS/MS analysis; assay type: ADME, organism-based; conditions: in vivo
[2] = biological target: T1, Atrial natriuretic peptide receptor 3 (Homo sapiens) (UniProt P17342); experiment: Agonist activity at NPRC in human Hela cells assessed as decrease in forskolin-induced cAMP level at 100 uM relative to control; assay type: cell-based; set-up: scale not given: the % may be the effect or the level left
T1 sequence (whole entry): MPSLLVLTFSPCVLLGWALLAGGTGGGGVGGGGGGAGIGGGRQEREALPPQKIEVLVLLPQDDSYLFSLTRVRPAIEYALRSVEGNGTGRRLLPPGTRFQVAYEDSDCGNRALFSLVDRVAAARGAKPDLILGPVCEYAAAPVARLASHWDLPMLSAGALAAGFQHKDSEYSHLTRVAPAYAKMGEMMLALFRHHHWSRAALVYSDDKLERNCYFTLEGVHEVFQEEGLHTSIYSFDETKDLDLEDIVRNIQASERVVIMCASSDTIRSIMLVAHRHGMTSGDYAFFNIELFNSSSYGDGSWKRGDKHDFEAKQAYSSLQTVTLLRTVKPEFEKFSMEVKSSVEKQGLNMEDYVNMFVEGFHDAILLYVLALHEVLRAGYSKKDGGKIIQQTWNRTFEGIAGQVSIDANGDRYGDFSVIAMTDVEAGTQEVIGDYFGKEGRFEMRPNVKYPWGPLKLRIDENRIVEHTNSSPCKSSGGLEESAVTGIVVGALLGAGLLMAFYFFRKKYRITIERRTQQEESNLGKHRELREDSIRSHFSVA

[3] = Half life in fasted C57BL/6 mouse at 3 mg/kg, iv by LC-MS/MS analysis; assay type: ADME, organism-based; conditions: in vivo
Cytochrome P450 2C9 = Cytochrome P450 2C9 (Homo sapiens, UniProt P11712); experiment: Inhibition of CYP2C9 in human liver microsomes using diclofenac as substrate preincubated for 10 mins followed by NADPH addition and measured after 10 mins by LC/MS/MS analysis
in vivo = conditions: C57BL/6, mouse, po, 10 mg/kg
[4] = Stability of compound in pooled human plasma assessed as half life measured upto 120 mins by LC/MS/MS analysis; conditions: 2 h
[5] = AUC (0 to infinity) in fasted C57BL/6 mouse at 3 mg/kg, iv by LC-MS/MS analysis; assay type: ADME, organism-based; set-up: time infinity, dose 3 mg/kg, route iv; conditions: in vivo
[6] = Mean residence time (0 to infinity) in fasted C57BL/6 mouse at 3 mg/kg, iv by LC-MS/MS analysis; conditions: in vivo
Cytochrome P450 2C19 = Cytochrome P450 2C19 (Homo sapiens, UniProt P33261); experiment: Inhibition of CYP2C19 in human liver microsomes using S-mephenytoin as substrate preincubated for 10 mins followed by NADPH addition and measured after 20 mins by LC/MS/MS analysis
Cytochrome P450 3A4 [7] = biological target: T2, Cytochrome P450 3A4 (Homo sapiens, UniProt P08684); experiment: Inhibition of CYP3A4 in human liver microsomes using midazolam as a substrate preincubated for 10 mins followed by NADPH addition and measured after 20 mins by LC/MS/MS analysis
[8] = Mean residence time (0 to infinity) in fasted C57BL/6 mouse at 10 mg/kg, po by LC-MS/MS analysis; conditions: in vivo
Cytochrome P450 2C8 = biological target: T3, Cytochrome P450 2C8 (Homo sapiens, UniProt P10632); experiment: Inhibition of CYP2C8 in human liver microsomes using amodiaquine as a substrate preincubated for 10 mins followed by NADPH addition and measured after 10 mins by LC/MS/MS analysis
T3 sequence (P10632 whole entry): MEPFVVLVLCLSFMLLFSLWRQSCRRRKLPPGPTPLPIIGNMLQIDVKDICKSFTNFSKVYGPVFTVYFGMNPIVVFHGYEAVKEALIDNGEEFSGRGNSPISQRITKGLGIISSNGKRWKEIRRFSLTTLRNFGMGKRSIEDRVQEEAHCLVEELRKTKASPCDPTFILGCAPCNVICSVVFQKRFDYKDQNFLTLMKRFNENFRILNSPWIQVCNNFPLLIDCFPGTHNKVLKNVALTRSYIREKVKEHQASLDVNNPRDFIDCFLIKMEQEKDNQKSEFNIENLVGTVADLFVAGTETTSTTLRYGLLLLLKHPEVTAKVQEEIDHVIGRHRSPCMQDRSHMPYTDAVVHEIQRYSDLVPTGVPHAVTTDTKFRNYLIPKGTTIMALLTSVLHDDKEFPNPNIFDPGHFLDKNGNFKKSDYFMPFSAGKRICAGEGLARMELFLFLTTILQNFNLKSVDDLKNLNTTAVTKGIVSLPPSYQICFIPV

[9] = Initial plasma concentration in fasted C57BL/6 mouse at 3 mg/kg, iv by LC-MS/MS analysis
[10] = Cmax in fasted C57BL/6 mouse at 10 mg/kg, po by LC-MS/MS analysis; assay type: ADME, organism-based; set-up: dose 10 mg/kg, route po; conditions: in vivo
Method in brief: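 EDTA-K2 plasma was protein-precipitated with internal standard and centrifuged 20 min at 4 °C. Analysis by LC-MS/MS against a 1–1000 ng/mL calibration curve.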

[11] = biological target: T4, Atrial natriuretic peptide receptor 3 (Rattus norvegicus) (UniProt P41740); experiment: Agonist activity at NPRC in rat small mesenteric arteries assessed as inhibition of cANF4-23 induced vasorelaxation in presence of osteocrin by Organ bath assay; assay type: tissue-based; conditions: Artery, filed as agonist
T4 sequence (whole entry): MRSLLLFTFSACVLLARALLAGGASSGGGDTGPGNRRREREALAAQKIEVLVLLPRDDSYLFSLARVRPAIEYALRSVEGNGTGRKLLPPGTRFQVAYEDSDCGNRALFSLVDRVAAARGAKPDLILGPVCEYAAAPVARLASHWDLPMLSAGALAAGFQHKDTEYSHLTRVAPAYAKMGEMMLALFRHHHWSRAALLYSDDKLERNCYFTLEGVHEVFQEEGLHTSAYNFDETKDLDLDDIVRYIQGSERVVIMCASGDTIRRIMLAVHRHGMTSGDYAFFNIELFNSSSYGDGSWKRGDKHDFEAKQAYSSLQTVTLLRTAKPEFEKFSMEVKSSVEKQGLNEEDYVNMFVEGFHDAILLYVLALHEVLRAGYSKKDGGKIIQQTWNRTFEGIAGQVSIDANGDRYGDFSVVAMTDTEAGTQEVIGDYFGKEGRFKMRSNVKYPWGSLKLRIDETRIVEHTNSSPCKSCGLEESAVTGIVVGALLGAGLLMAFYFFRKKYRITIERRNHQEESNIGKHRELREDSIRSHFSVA
Method in brief: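 Small mesenteric artery rings from male Wistar rats in classical tissue-bath pharmacology. Vessels were preincubated 15 min with M372049 10 μM or osteocrin 100 nM before the vasorelaxant response to test agents was assessed.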

Cytochrome P450 3A4 [12] = biological target: T2, Cytochrome P450 3A4; experiment: Inhibition of CYP3A4 in human liver microsomes using testosterone as a substrate preincubated for 10 mins followed by NADPH addition and measured after 10 mins by LC/MS/MS analysis

T2 sequence (P08684 whole entry): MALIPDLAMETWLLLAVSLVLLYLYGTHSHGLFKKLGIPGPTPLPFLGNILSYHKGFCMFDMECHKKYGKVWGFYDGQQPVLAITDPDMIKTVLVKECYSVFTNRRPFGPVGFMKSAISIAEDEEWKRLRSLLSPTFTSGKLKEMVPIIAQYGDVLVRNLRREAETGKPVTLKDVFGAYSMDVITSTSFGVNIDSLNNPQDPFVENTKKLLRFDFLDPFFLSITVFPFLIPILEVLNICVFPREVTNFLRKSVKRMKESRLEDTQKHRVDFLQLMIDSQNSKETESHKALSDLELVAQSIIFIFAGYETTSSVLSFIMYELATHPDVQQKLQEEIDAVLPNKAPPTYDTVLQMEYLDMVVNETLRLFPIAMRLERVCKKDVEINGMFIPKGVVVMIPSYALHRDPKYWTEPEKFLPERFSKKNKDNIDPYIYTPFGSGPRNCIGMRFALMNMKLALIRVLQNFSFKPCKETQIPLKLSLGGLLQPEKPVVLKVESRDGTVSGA
Sequence of Cytochrome P450 2C9 (P11712 whole entry): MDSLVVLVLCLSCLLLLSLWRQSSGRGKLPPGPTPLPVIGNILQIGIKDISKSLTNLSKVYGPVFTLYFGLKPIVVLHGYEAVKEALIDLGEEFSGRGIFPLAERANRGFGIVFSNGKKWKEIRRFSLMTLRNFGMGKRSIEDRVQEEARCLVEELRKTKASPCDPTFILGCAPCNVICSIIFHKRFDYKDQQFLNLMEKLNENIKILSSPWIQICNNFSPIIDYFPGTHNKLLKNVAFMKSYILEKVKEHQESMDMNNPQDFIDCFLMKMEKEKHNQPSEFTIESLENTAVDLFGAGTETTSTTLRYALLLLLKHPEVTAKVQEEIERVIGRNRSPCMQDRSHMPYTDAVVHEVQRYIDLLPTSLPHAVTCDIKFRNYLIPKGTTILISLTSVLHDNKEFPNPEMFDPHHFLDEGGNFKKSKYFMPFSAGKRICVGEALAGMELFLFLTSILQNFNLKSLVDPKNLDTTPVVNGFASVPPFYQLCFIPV
Sequence of Cytochrome P450 2C19 (P33261 whole entry): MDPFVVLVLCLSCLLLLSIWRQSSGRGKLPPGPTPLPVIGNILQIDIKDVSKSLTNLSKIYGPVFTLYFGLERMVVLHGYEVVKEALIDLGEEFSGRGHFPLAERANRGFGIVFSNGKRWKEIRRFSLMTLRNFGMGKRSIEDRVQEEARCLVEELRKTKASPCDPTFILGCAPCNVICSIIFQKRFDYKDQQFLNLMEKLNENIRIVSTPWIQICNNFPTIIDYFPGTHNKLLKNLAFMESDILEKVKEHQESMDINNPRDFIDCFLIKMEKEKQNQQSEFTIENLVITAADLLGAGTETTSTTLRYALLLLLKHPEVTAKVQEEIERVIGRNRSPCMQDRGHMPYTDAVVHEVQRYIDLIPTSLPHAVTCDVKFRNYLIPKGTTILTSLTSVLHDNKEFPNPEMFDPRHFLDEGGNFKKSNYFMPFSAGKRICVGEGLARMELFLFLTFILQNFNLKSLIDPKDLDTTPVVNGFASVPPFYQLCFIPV

Question: With `CC(=O)Nc1ccc(Nc2ncnc(NCCC(=O)OC(C)(C)C)n2)cc1` as the compound, how does the half-life [1] read?
Answer: Its half-life is 82.2 min.

Question: And the Activity [2]?
Answer: Its Activity is 37.7%.

Question: And the half-life [3]?
Answer: The half-life was 34 min.

Question: What about the IC50 (Cytochrome P450 2C9) of the same compound?
Answer: Its IC50 is > 50 µM.

Question: And the Tmax (in vivo)?
Answer: The Tmax was 15 min.

Question: And the t1/2 [4]?
Answer: Its t1/2 is > 120 min.

Question: What about the AUC(0-inf) [5] of the same compound?
Answer: The AUC(0-inf) was 448 ng·h/mL.

Question: What about the MRT inf [6] of the same compound?
Answer: Its MRT inf is 15.7 min.

Question: And the IC50 (Cytochrome P450 2C19)?
Answer: Its IC50 is > 50 µM.

Question: What about the IC50 (Cytochrome P450 3A4 [7]) of the same compound?
Answer: Its IC50 is > 50 µM.

Question: What about the MRT inf [8] of the same compound?
Answer: Its MRT inf is 79.8 min.

Question: What about the IC50 (Cytochrome P450 2C8) of the same compound?
Answer: Its IC50 is > 50 µM.

Question: And the C0 [9]?
Answer: The C0 was 2330 ng/mL.

Question: What about the Cmax [10] of the same compound?
Answer: Its Cmax is 612 ng/mL.

Question: What about the Activity [11] of the same compound?
Answer: Its Activity is “Active”.

Question: What about the IC50 (Cytochrome P450 3A4 [12]) of the same compound?
Answer: Its IC50 is > 50 µM.
